In the M2OR odorant receptor database:

Assays:
Conditions in all cases: stereoisomer not certain
OR4A15 (Homo sapiens) = OR4A15 (Homo sapiens) (UniProt Q8NGL6)
Summary of the method: (§1)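 Whether a receptor–molecule pair is responsive (active) rests on the original authors' judgment that its measured signal was statistically different from baseline. Pairs without that judgment are non-responsive (inactive). Sources used varied assay methods, commonly transient luciferase assays in mammalian cell lines.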

OR4A16 (Homo sapiens) = OR4A16 (Homo sapiens) (UniProt Q8NH70)
Summary of the method: as §1

OR4A47 (Homo sapiens) = OR4A47 (Homo sapiens) (UniProt Q6IF82)
Summary of the method: as §1

OR4A5 (Homo sapiens) = OR4A5 (Homo sapiens) (UniProt Q8NH83)
Summary of the method: as §1

OR4B1 (Homo sapiens) = OR4B1 (Homo sapiens) (UniProt Q8NGF8)
Summary of the method: as §1

OR4C11 (Homo sapiens) = OR4C11 (Homo sapiens) (UniProt Q6IEV9)
Summary of the method: as §1

OR4C12 (Homo sapiens) = OR4C12 (Homo sapiens) (UniProt Q96R67)
Summary of the method: as §1

OR4C13 (Homo sapiens) = OR4C13 (Homo sapiens) (UniProt Q8NGP0)
Summary of the method: as §1

OR4A8 (Homo sapiens) = OR4A8 (Homo sapiens) (UniProt P0C604)
Summary of the method: as §1

OR4C15 (Homo sapiens) = OR4C15 (Homo sapiens) (UniProt Q8NGM1)
Summary of the method: as §1

Measured: odorant receptor agonist call

Chain of OR4C13 (Homo sapiens) (Q8NGP0 whole entry): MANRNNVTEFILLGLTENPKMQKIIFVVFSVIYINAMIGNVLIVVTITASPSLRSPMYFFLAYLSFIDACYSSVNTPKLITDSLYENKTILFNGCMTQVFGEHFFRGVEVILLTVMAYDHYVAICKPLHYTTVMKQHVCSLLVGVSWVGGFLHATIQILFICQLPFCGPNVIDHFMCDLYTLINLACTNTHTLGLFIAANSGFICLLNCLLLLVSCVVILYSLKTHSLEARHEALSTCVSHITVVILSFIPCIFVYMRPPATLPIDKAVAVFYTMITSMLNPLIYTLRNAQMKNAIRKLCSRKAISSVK
Chain of OR4A16 (Homo sapiens) (Q8NH70 whole entry): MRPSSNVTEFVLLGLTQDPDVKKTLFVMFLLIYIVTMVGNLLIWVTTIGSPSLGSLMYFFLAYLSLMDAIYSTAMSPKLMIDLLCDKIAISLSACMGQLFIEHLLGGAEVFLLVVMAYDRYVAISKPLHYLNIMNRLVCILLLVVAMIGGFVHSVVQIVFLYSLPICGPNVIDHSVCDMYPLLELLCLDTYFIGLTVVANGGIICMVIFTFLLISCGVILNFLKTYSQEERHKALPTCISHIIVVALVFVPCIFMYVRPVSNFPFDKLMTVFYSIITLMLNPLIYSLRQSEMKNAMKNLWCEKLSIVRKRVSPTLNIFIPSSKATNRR
Chain of OR4C12 (Homo sapiens) (Q96R67 whole entry): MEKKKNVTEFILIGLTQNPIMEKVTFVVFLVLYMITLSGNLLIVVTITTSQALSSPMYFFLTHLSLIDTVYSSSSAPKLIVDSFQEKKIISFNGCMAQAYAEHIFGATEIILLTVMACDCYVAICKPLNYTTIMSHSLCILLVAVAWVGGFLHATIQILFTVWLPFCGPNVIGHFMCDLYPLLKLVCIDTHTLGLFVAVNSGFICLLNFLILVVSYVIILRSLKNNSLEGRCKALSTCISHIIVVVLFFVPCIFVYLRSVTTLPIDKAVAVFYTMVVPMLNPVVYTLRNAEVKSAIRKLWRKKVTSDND
Chain of OR4C11 (Homo sapiens) (Q6IEV9 whole entry): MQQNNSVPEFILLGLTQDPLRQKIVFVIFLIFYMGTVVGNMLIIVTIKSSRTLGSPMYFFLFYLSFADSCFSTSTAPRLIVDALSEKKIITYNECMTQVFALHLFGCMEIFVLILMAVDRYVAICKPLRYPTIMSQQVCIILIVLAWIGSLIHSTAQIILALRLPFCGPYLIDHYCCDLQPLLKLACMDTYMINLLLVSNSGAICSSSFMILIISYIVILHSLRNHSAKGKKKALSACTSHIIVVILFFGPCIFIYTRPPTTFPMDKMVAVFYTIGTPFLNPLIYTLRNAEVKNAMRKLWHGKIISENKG
Chain of OR4A5 (Homo sapiens) (Q8NH83 whole entry): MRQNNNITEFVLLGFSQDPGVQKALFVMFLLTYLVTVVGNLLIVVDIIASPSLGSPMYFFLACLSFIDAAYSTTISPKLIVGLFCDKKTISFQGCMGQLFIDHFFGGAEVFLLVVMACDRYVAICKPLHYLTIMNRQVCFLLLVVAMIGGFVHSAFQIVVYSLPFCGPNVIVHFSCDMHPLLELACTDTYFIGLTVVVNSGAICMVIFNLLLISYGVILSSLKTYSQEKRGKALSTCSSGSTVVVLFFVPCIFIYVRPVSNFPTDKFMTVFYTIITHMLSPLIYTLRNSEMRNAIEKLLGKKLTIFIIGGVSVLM
Chain of OR4A15 (Homo sapiens) (Q8NGL6 whole entry): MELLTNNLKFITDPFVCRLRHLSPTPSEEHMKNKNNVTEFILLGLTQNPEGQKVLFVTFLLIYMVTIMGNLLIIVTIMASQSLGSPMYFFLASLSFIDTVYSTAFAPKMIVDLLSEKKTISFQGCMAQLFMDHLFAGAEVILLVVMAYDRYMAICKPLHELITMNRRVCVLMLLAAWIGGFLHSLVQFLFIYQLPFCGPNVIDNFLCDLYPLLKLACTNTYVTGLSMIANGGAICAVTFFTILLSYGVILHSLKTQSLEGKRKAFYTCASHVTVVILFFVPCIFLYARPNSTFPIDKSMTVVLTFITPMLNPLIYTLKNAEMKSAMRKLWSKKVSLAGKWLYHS
Chain of OR4A47 (Homo sapiens) (Q6IF82 whole entry): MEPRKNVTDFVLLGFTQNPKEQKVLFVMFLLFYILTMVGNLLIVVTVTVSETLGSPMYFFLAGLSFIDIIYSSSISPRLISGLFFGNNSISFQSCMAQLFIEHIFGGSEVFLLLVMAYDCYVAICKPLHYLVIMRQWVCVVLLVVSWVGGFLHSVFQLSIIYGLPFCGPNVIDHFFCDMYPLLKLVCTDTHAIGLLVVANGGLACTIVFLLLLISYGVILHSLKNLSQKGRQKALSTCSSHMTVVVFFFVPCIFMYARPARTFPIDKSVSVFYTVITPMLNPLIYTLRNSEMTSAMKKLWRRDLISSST
Chain of OR4B1 (Homo sapiens) (Q8NGF8 whole entry): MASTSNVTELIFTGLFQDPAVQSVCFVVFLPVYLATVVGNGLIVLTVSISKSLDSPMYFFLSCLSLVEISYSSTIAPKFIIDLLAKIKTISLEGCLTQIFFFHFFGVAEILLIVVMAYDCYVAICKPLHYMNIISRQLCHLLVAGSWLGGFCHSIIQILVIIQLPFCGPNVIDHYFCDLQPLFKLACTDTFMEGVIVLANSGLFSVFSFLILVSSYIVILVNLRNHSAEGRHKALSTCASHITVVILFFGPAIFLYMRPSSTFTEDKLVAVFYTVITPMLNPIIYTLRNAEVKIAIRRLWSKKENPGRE
Chain of OR4A8 (Homo sapiens) (P0C604 whole entry): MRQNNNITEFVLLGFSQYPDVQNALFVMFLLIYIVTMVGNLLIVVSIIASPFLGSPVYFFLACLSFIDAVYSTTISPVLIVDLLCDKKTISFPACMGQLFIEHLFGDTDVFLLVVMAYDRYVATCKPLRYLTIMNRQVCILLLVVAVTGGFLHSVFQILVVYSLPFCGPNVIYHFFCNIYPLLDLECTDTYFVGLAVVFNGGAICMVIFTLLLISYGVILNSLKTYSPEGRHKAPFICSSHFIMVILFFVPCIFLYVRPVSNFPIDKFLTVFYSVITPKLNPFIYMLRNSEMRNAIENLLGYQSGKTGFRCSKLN
Chain of OR4C15 (Homo sapiens) (Q8NGM1 whole entry): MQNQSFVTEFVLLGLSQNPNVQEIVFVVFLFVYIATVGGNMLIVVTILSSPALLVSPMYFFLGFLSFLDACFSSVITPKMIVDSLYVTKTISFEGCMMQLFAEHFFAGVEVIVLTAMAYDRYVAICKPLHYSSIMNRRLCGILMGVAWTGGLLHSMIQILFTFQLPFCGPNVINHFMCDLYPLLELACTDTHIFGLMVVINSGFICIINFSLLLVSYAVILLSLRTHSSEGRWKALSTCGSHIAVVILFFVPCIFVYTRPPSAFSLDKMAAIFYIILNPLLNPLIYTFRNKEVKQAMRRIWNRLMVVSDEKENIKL

C=CCOC(=O)Cc1ccccc1
not listed: OR4A8 (Homo sapiens) | OR4C15 (Homo sapiens)
inactive: all other assays above

Cc1c([N+](=O)[O-])c(C)c([N+](=O)[O-])c(C(C)(C)C)c1[N+](=O)[O-]
inactive: all assays above
